Measurements from ChEMBL document CHEMBL1255517, “CD4 mimics targeting the HIV entry mechanism and their hybrid molecules with a CXCR4 antagonist” (Bioorg Med Chem Lett, 2010).

Tests used:
[1] = system: Human immunodeficiency virus 1; assay: Antiviral activity against HIV1 3B infected in human MT2 cells assessed as protection against virus-induced cytopathogenicity by MTT assay; assay type: functional, organism-based
[2] = Cytotoxicity against human MT2 cells by MTT assay; assay type: cell-based
[3] = target: C-X-C chemokine receptor type 4 (Homo sapiens, UniProt P61073); assay: Displacement of [125I]-SDF-1-alpha from CXCR4 expressed in CHO cells; assay type: cell-based
PM1 = assay: Inhibition of CD4-induced monoclonal antibody 4C11 binding to HIV1 JR-FL infected in human PM1 cells expressing CCR5 at 100 uM after 15 mins by FACS analysis (reference value: 27.60)
[4] = Cytotoxicity against human PM1 cells expressing CCR5 by MTT assay; assay type: cell-based
Summary of the method: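 Mock-infected PM1/CCR5 cells were exposed to compound, with viability read by MTT. CC50 is the concentration that reduces viability by 50%. Values are means with standard deviation from at least three independent experiments.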

[5] = system: Human immunodeficiency virus 1; assay: Antiviral activity against HIV1 3B infected in human PM1 cells expressing CCR5 assessed as protection against virus-induced cytopathogenicity by MTT assay; assay type: functional, organism-based; details: Human immunodeficiency virus 1, 3B
Summary of the method: (§1)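 Cells were PM1/CCR5 infected with HIV-1, with viability read by MTT. IC50 is the compound concentration giving 50% protection against virus-induced cytopathogenicity. Values are means with standard deviation from at least three independent experiments.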

[6] = system: Human immunodeficiency virus 1; assay: Antiviral activity against HIV1 MNA infected in human PM1 cells expressing CCR5 assessed as protection against virus-induced cytopathogenicity by MTT assay; assay type: functional, organism-based; details: Human immunodeficiency virus 1, MNA; summary of the method: as §1
[7] = Selectivity index, ratio of CC50 for human MT-2 cells to IC50 for HIV1 IIIB
[8] = system: Human immunodeficiency virus 1; assay: Antiviral activity against HIV1 isolate 89.6 infected in human PM1 cells expressing CCR5 assessed as protection against virus-induced cytopathogenicity by MTT assay; assay type: functional, organism-based; details: Human immunodeficiency virus 1, isolate 89.6, PM1; summary of the method: as §1
[9] = Selectivity index, ratio of CC50 for human PM1 cells expressing CCR5 to IC50 for HIV1 MNA; assay type: functional
[10] = system: Human immunodeficiency virus 1; assay: Antiviral activity against HIV1 MTA infected in human PM1 cells expressing CCR5 assessed as protection against virus-induced cytopathogenicity by MTT assay; assay type: functional, organism-based; details: Human immunodeficiency virus 1, MTA; summary of the method: as §1
[11] = Human immunodeficiency virus 1, 3B, MT2

C-X-C chemokine receptor type 4, sequence (P61073 whole entry): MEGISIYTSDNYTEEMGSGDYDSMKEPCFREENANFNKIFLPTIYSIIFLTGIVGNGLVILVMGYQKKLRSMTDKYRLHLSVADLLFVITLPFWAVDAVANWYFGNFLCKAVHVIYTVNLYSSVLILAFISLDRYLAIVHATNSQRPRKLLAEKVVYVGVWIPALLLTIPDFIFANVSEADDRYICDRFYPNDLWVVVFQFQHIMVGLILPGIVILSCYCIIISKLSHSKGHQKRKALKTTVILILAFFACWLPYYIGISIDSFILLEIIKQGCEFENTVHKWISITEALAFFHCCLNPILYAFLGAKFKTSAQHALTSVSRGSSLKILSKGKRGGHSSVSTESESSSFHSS

| SMILES | RFU (PM1) | CC50 [4] [µM] | IC50 [5] [µM] | further results |
| --- | --- | --- | --- | --- |
| N=C(N)NCCC[C@H](NC(=O)[C@@H]1CSSC[C@H](NC(=O)[C@H](Cc2ccc3ccccc3c2)NC(=O)[C@H](CCCNC(=N)N)NC(=O)[C@H](CCCNC(=N)N)NC(=O)c2ccc(F)cc2)C(=O)N[C@@H](Cc2ccc(O)cc2)C(=O)N[C@@H](CCCNC(N)=O)C(=O)N[C@@H](CCCNC(=N)N)C(=O)N[C@H](CCCCNC(=O)CCC(=O)NCCCCCCCCN2CCC(NC(=O)C(=O)Nc3ccc(Cl)cc3)CC2)C(=O)N2CCC[C@H]2C(=O)N[C@@H](Cc2ccc(O)cc2)C(=O)N[C@@H](CCCNC(=N)N)C(=O)N[C@@H](CCCNC(N)=O)C(=O)N1)C(N)=O [listing 1 of 2 here] |  |  |  | IC50 ([1]; mt2): 0.0353 µM; CC50 [2]: 8.6 µM; EC50 [3]: 0.0071 µM |
| CC(C)C(=O)N1CCC(NC(=O)C(=O)Nc2ccc(Cl)cc2)CC1 | 8.27 | 45 | > 100 |  |
| Cc1ccc(NC(=O)C(=O)NC2CC(C)(C)NC(C)(C)C2)cc1 | 8.66 | 210 |  | IC50 [6]: 15 µM |
| CC1(C)CC(NC(=O)C(=O)Nc2ccc(Br)cc2)CC(C)(C)N1 |  | 93 |  |  |
| NC(=O)NCCC[C@@H]1NC(=O)[C@H](CCCN=C(N)N)NC(=O)[C@H](Cc2ccc(O)cc2)NC(=O)[C@@H]2CCCN2C(=O)[C@@H](CCCCNC(=O)CCC(=O)NCCCCCCN2CCC(NC(=O)C(=O)Nc3ccc(Cl)cc3)CC2)NC(=O)[C@H](CCCN=C(N)N)NC(=O)[C@H](CCCNC(N)=O)NC(=O)[C@H](Cc2ccc(O)cc2)NC(=O)[C@@H](NC(=O)[C@H](Cc2ccc3ccccc3c2)NC(=O)[C@H](CCCN=C(N)N)NC(=O)[C@H](CCCN=C(N)N)NC(=O)c2ccc(F)cc2)CSSC[C@@H](C(=O)N[C@@H](CCCN=C(N)N)C(N)=O)NC1=O [listing 1 of 2 here] |  |  |  | Selectivity Index [7]: 219 |
| O=C(O)CCC(=O)N1CCC(NC(=O)C(=O)Nc2ccc(Cl)cc2)CC1 | 26.1 | > 300 | > 100 | IC50 [8]: > 100 µM |
| CC1(C)CC(NC(=O)C(=O)Nc2ccc(Cl)cc2)CC(C)(C)N1 | 18.4 | 110 | 8 | IC50 [8]: 10 µM; IC50 [6]: 12 µM; IC50 [1, 11]: 2.1 µM; Selectivity Index [9]: 19.2 |
| NC(=O)NCCC[C@@H]1NC(=O)[C@H](CCCN=C(N)N)NC(=O)[C@H](Cc2ccc(O)cc2)NC(=O)[C@@H]2CCCN2C(=O)[C@@H](CCCCNC(=O)CCC(=O)NCCCCCCN2CCC(NC(=O)C(=O)Nc3ccc(Cl)cc3)CC2)NC(=O)[C@H](CCCN=C(N)N)NC(=O)[C@H](CCCNC(N)=O)NC(=O)[C@H](Cc2ccc(O)cc2)NC(=O)[C@@H](NC(=O)[C@H](Cc2ccc3ccccc3c2)NC(=O)[C@H](CCCN=C(N)N)NC(=O)[C@H](CCCN=C(N)N)NC(=O)c2ccc(F)cc2)CSSC[C@@H](C(=O)N[C@@H](CCCN=C(N)N)C(N)=O)NC1=O [listing 2 of 2 here] |  |  |  | IC50 [1, 11]: 0.0365 µM; CC50 [2]: 8 µM; EC50 [3]: 0.0187 µM |
| O=C(Nc1ccc(Br)cc1)C(=O)NC1CCNCC1 | 52.3 | 50 |  | IC50 [6]: 6 µM |
| Cc1cn([C@H]2C[C@H](N=[N+]=[N-])[C@@H](CO)O2)c(=O)[nH]c1=O [ZIDOVUDINE] |  |  |  | IC50 [1, 11]: 0.0493 µM |
| CC(=O)N1CCC(NC(=O)C(=O)Nc2ccc(Cl)cc2)CC1 | 29.1 | > 300 | > 100 | IC50 [8]: > 100 µM |
| N=C(N)NCCC[C@H](NC(=O)[C@@H]1CSSC[C@H](NC(=O)[C@H](Cc2ccc3ccccc3c2)NC(=O)[C@H](CCCNC(=N)N)NC(=O)[C@H](CCCNC(=N)N)NC(=O)c2ccc(F)cc2)C(=O)N[C@@H](Cc2ccc(O)cc2)C(=O)N[C@@H](CCCNC(N)=O)C(=O)N[C@@H](CCCNC(=N)N)C(=O)N[C@H](CCCCNC(=O)CCC(=O)NCCCCN2CCC(NC(=O)C(=O)Nc3ccc(Cl)cc3)CC2)C(=O)N2CCC[C@H]2C(=O)N[C@@H](Cc2ccc(O)cc2)C(=O)N[C@@H](CCCNC(=N)N)C(=O)N[C@@H](CCCNC(N)=O)C(=O)N1)C(N)=O [listing 1 of 2 here] |  |  |  | IC50 [1, 11]: 0.0509 µM; CC50 [2]: 8.6 µM; EC50 [3]: 0.0044 µM |
| CN1CCC(NC(=O)C(=O)Nc2ccc(Cl)cc2)CC1 | 33.6 | > 300 | 67 | IC50 [8]: > 100 µM |
| N=C(N)NCCC[C@H](NC(=O)[C@@H]1CSSC[C@H](NC(=O)[C@H](Cc2ccc3ccccc3c2)NC(=O)[C@H](CCCNC(=N)N)NC(=O)[C@H](CCCNC(=N)N)NC(=O)c2ccc(F)cc2)C(=O)N[C@@H](Cc2ccc(O)cc2)C(=O)N[C@@H](CCCNC(N)=O)C(=O)N[C@@H](CCCNC(=N)N)C(=O)N[C@H](CCCCNC(=O)CCC(=O)NCCCCCCCCN2CCC(NC(=O)C(=O)Nc3ccc(Cl)cc3)CC2)C(=O)N2CCC[C@H]2C(=O)N[C@@H](Cc2ccc(O)cc2)C(=O)N[C@@H](CCCNC(=N)N)C(=O)N[C@@H](CCCNC(N)=O)C(=O)N1)C(N)=O [listing 2 of 2 here] |  |  |  | Selectivity Index [7]: 244 |
| CC(C)CN1CCC(NC(=O)C(=O)Nc2ccc(Cl)cc2)CC1 | 15.1 | > 300 | > 100 | IC50 [10]: 28 µM |
| O=C(Nc1ccc(Cl)cc1)C(=O)NC1CCNCC1 | 49.9 | 100 |  | IC50 [6]: 8 µM |
| O=C(O)CN1CCC(NC(=O)C(=O)Nc2ccc(Cl)cc2)CC1 | 11.9 | 260 | > 100 |  |
| Cc1ccc(NC(=O)C(=O)NC2CCNCC2)cc1 | 46 | 190 |  | IC50 [6]: 20 µM |
| N=C(N)NCCC[C@H](NC(=O)[C@@H]1CSSC[C@H](NC(=O)[C@H](Cc2ccc3ccccc3c2)NC(=O)[C@H](CCCNC(=N)N)NC(=O)[C@H](CCCNC(=N)N)NC(=O)c2ccc(F)cc2)C(=O)N[C@@H](Cc2ccc(O)cc2)C(=O)N[C@@H](CCCNC(N)=O)C(=O)N[C@@H](CCCNC(=N)N)C(=O)N[C@H](CCCCNC(=O)CCC(=O)NCCCCN2CCC(NC(=O)C(=O)Nc3ccc(Cl)cc3)CC2)C(=O)N2CCC[C@H]2C(=O)N[C@@H](Cc2ccc(O)cc2)C(=O)N[C@@H](CCCNC(=N)N)C(=O)N[C@@H](CCCNC(N)=O)C(=O)N1)C(N)=O [listing 2 of 2 here] |  |  |  | Selectivity Index [7]: 169 |
